Assay outcomes deposited in PubChem BioAssay by several laboratories.
Pemphigus Ab inh = human desmoglein-3 autoantibody binding inhibition; P32926; actives 0.48% (n = 310,000); DSG3-coupled beads, scFv-anti-DSG3-GFP binding, flow cytometry; stronger effect = lower value; binding (percent of control), % at 10 µM;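 active = binding more than 3 SD below its plate's average and above zero; inconclusive = below that plate limit but binding exactly zero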;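 also: hits lower antibody fragment binding to DSG3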
Rce1 inhib = yeast Ras-converting enzyme inhibition | Q03530 | yeast membranes, quenched prenylated peptide cleavage fluorescence | calls only | actives 0.27% (n = 290,000) | AID 2563;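 active = fall in fluorescence gain of 50% or more versus controls, with final raw signal at or below 3038400; inconclusive = same 50% fall but final raw signal above 3038400; inactive = fall in fluorescence gain under 50%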;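 also: plate controls were neutral control wells for no effect and wells lacking membranes for full effect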
Target sequence (Q03530 whole entry, looked up): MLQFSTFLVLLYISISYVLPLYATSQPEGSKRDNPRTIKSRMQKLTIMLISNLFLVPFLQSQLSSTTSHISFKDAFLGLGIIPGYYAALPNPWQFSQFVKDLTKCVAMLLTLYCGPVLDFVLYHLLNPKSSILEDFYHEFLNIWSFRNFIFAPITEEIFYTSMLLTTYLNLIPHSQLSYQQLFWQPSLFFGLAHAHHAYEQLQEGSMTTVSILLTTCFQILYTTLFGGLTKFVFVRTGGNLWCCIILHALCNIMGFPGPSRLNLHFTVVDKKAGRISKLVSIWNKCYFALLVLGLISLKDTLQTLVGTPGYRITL
Tb MetRS inh = Trypanosoma brucei MetRS inhibition | actives 0.4% (n = 360,000) | AID 624268 | purified T. brucei MetRS, ATP depletion, Kinase-Glo luminescence | inhibition, % at 11.9 µM;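 active = inhibition above a per-plate cutoff of the control wells' mean inhibition plus 3 SD, cut at about 5.5% in these data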;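 also: 0% = DMSO wells median and 100% = median of wells with control inhibitor compound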
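Material: T. brucei methionyl-tRNA synthetase, purified; reagent: substrates ATP, L-methionine and bulk Escherichia coli tRNA; dosing: 11.9 µM single point; timing: 15 min plus 2 h at 25 °C; detection: luminescence of leftover ATP; evaluation: % inhibition; control set: DMSO-only wells as low control; replicates: singlicate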
HCV core dimer = blocks dimerization of HCV core protein; AID 1899; inhibition, % at 5 µM; TR-FRET GST/Flag-core106 dimerization, 1536-well; actives 0.33% (n = 300,000);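 active = inhibition above the mean of all tested compounds plus 3 SD, set per screening campaign, cut at about 45% in these data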
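Assay system: Tagged HCV core106 pair (GST and Flag) | Buffer or medium: KF-containing HEPES buffer, pH 7.45, DTT, CHAPS, BSA | Also added: Eu donor and XL665 acceptor anti-tag antibodies | Dosing: One concentration, 5 µM, in 0.5% DMSO | Timing: 4 h at 22.5 °C | Technique: TR-FRET 671 and 617 nm emission | Repeats: Singlicate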
NadD block = NadD (S. aureus) enzyme inhibition; AID 602399; actives 0.78% (n = 360,000); purified NadD enzyme, colorimetric absorbance read-out; inhibition, % at 20 µM; in the data active = inhibition above about 26%
TbMetRS confirm = confirmation of Trypanosoma brucei MetRS inhibitors; T. brucei MetRS enzyme, luminescence (ATP depletion); AID 624412; inhibition, % at 11.9 µM; shares compounds with Tb MetRS inh; actives 93% (n = 1,400); in the data active = inhibition above about 7%
Jurkat cytotox = kills Jurkat cells in T. brucei MetRS counterscreen | actives 12% (n = 1,400) | inhibition, % at 8.3 µM | shares compounds with Tb MetRS inh | AID 624413 | Jurkat cells viability, ATP luminescence; in the data active = inhibition above about 15%;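 also: 0% = vehicle and 100% = reference inhibitor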
TbMetRS FP orth = T. brucei MetRS inhibition, orthogonal assay; shares compounds with Tb MetRS inh; purified T. brucei MetRS, fluorescence polarization; inhibition, % at 11.9 µM; actives 44% (n = 1,400); AID 651607; in the data active = inhibition above about 17%;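 also: 0% = vehicle wells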
Active calls of the source: *; i = inactive; ? = inconclusive; · = no result shown. Compounds with a hit are over-represented: about 1.9% of the library has one in this group of screens.

SMILES	Pemphigus Ab inh	Rce1 inhib	Tb MetRS inh	HCV core dimer	NadD block	TbMetRS confirm	Jurkat cytotox	TbMetRS FP orth
Cc1cccc(CCNC(=O)c2cc(S(=O)(=O)N3CCCCC3)c[nH]2)c1	101	i	27*	9	-6	46*	7	28*
Cc1nn(C(=O)c2cc3sccc3[nH]2)c(C)c1C	95	i	9.2*	-3	-5	17*	-7	6
O=C(NCCNc1ccnc2cc(Cl)ccc12)c1ccccc1F	115	i	8.7*	-37	-6	13*	47*	10
COc1ccc(-n2c(Cc3ccccc3)nnc2SCc2ccc([N+](=O)[O-])cc2)cc1	107	·	0	10	7	·	·	·
O=C(O)CC/C(=C\c1ccc(N2CCCC2)c([N+](=O)[O-])c1)c1nc2ccccc2s1	100	i	1	21	25	·	·	·
COc1cc(CNCc2ccccn2)ccc1OCc1ccc(Cl)cc1Cl	115	i	9.9*	-4	2	17*	15	12
O=C(Nc1ccc(Cl)cc1)Nc1ccccc1CC[N+](=O)[O-]	101	i	37*	-3	-1	66*	4	30*
O=C(O)c1cccc2cc(-c3ccccc3)oc(=O)c12	96	i	0	4	-6	·	·	·
Cc1ccc2nc(C)c(CN3CCN(c4ccc([N+](=O)[O-])cc4Cl)CC3)n2c1	107	i	26*	10	-5	44*	47*	25*
CCc1ccc(OCC(=O)NNC(=O)c2ccc(-n3cncn3)c([N+](=O)[O-])c2)cc1	102	·	5.9*	·	-3	35*	-8	17*
O=C(/C=C/c1ccc(Br)cc1)NC(=O)c1ccccc1O	102	·	7.2*	14	-2	8.8*	-3	4
CC1CCc2c(sc(NC(=O)CCC(=O)O)c2C(=O)NC2CC2)C1 (configuration not stated)	107	i	0	0	-3	·	·	·
Cc1ccc2nc(SCc3nnc(-c4ccccc4Br)o3)[nH]c2c1	·	i	7.8*	2	6	11*	5	7
COc1ccc(C(=O)NCC(=O)N/N=C/c2c(C)[nH]c3ccccc23)cc1OC	106	i	0	-5	-5	·	·	·
CCOC(=O)c1nnn(CC(=O)NC(=O)Nc2ccccc2)c1C(=O)OCC	102	i	7.3*	3	-3	20*	-8	6
Cc1nnc(N2C(=O)c3cccc4c([N+](=O)[O-])ccc(c34)C2=O)s1	106	i	2	-27	8	·	·	·
CSc1ccccc1NC(=O)C1CC(c2c(F)cccc2Cl)=NO1 (configuration not stated)	128	i	-1	2	-10	·	·	·
O=C1C(Nc2ccc(O)cc2)=C/C(=N/S(=O)(=O)c2cccs2)c2ccccc21	101	i	6.2*	·	-6	9.8*	94*	10
COc1ccc(NC(=O)CC2C(=O)N(C)C(=S)N2CCc2ccccc2F)cc1 (configuration not stated)	98	i	35*	1	-7	46*	1	20*
CN(CC(=O)Nc1ccc(Cl)cc1)CC(=O)Nc1cccc(Br)c1	120	·	30*	0	1	49*	7	29*
COc1cc(Cn2c3ccc(NC(=S)NCc4ccc(C)cc4)cc3c(=O)n2C)ccc1F	·	·	7.9*	·	4	28*	1	16
Cc1ccc(NC(=O)CN(C)C(=O)Cc2ccc(Cl)cc2Cl)cc1	·	i	54*	-3	-3	67*	-2	42*
COc1cccc(N2CC(O)=C(c3nc4ccccc4c(=O)[nH]3)C2=N)c1	126	i	-1	-10	6	·	·	·
O=C(NCCc1c[nH]c2ccccc12)C(=O)NCC(c1cccnc1)N1CCN(c2ccccc2)CC1 (configuration not stated)	103	i	0	4	12	·	·	·
OCCNc1nc(Nc2ccccc2)nc2ccccc12	105	i	11*	-3	-10	31*	-1	8
SMILES	Pemphigus Ab inh	Rce1 inhib	Tb MetRS inh	HCV core dimer	NadD block	TbMetRS confirm	Jurkat cytotox	TbMetRS FP orth
CCCCc1ccc(NC(=O)CSC2=C(C#N)C(c3ccco3)C3=C(CCCC3=O)N2)cc1 (configuration not stated)	113	i	-1	45	20	·	·	·
CC1(C)C2CCC1(CS(=O)(=O)NCc1ccc(Cl)cc1Cl)C(=O)C2 (configuration not stated)	102	i	7.6*	-2	2	21*	-1	4
Clc1cccc(Cc2c(-c3ccco3)nc3ccc(Cl)cn23)c1	·	·	0	·	28	·	·	·
O=C(N/N=C/c1ccco1)c1cc(-c2ccncc2)nc2ccccc12	107	i	1	·	11	·	·	·
c1ccc(N/N=C(\Cc2ncc[nH]2)c2ccccc2)cc1	104	i	0	-3	2	·	·	·
CC(=O)NS(=O)(=O)c1ccc(NC(=O)/C=C/c2cn(-c3ccccc3)nc2-c2ccccc2)cc1	97	i	51*	23	22	49*	-4	42*
CCOCCCNC(=O)c1ccc2c(c1)ncn2-c1ccc(C)cc1C	119	i	-1	0	-6	·	·	·
C=CCn1c(=O)c2ccccc2n2c(SCc3cc(=O)n4ccsc4n3)nnc12	109	·	0	-4	-3	·	·	·
Cc1ccc(N(CCC#N)C(=O)CSc2nc3ccccc3c(=O)[nH]2)cc1	103	·	0	·	-6	·	·	·
CCOC(=O)Cn1nc(C)c(NC(=O)CCc2ccc(OC)cc2)c1C	107	i	-1	-5	-4	·	·	·
CCOC(=O)c1sc(NC(=O)Nc2ccccc2)cc1C	104	i	11*	1	-6	28*	15	36*
COc1ccc(S(=O)(=O)CC(=O)c2cc3cc(Br)ccc3oc2=O)cc1	101	i	1	0	27	·	·	·
O=C(Nc1ccc(F)cc1)c1ccc2c(c1)S(=O)(=O)N=C1CCCCCN12	·	·	0	·	1	·	·	·
CCOC(=O)N1CCN(S(=O)(=O)c2cn(C)c(=O)n(C)c2=O)CC1	106	i	0	-2	-1	·	·	·
Cc1c2c(nc3c(C(=O)NC4CCCC4)cnn13)CCCC2	100	i	-1	2	-5	·	·	·
Cc1cccc(NC(=O)CNC(=O)c2ccc(-n3cncn3)c([N+](=O)[O-])c2)c1C	102	i	19*	-1	2	51*	-6	27*
N#Cc1cn(CC(=O)NCCc2c[nH]c3ccccc23)c2ccccc12	100	i	0	-2	-3	·	·	·
COc1cccc(CC(Cc2nc3ccccc3[nH]2)c2nc3ccccc3[nH]2)c1 (configuration not stated)	106	i	9.3*	5	4	12*	5	5
COc1ccc(C(=O)NNC(=O)c2cc3cc([N+](=O)[O-])ccc3oc2=O)cc1OC	116	i	0	-5	0	·	·	·
